The values below come from ChEMBL document CHEMBL3603793, “Antimalarial activity of prodrugs of N-branched acyclic nucleoside phosphonate inhibitors of 6-oxopurine phosphoribosyltransferases” (Bioorg Med Chem, 2015).

What is called Ki is the equilibrium dissociation constant of an inhibitor or competing ligand from its target. High values mean a looser hold on the target, low ones a stronger hold on the target. Broadly, the IC50 is the midpoint of a concentration-inhibition curve. For orientation: CC50 means the concentration giving 50% cytotoxicity. High values mean better tolerance by the cells, low ones harm at low concentration.

For data set [1], the target named is T1, Hypoxanthine-guanine phosphoribosyltransferase (Homo sapiens, UniProt P00492).
T1 sequence (P00492 whole entry): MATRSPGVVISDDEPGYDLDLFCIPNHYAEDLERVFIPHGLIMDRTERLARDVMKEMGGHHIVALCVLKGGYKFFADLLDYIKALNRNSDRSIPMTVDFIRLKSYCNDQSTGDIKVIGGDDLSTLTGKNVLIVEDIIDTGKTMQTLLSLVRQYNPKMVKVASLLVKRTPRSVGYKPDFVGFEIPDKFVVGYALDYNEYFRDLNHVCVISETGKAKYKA
In words: Inhibition of human HGPRT by spectrophotometric assay. The essentials:
(§1)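 Spectrophotometric assay at 25°C in 0.1 M Tris-HCl, 10 mM MgCl2, pH 7.4. PRib-PP was the variable substrate and guanine the fixed substrate at a saturating 60 μM. Values are apparent Ki, since only one concentration of the second substrate was used, calculated from Km(app) = Km(1+[I]/Ki(app)).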

Data set [2] can be described thus: Inhibition of Plasmodium falciparum HGXPRT by spectrophotometric assay. The essentials: as §1
Data set [3] concerns Plasmodium falciparum. In words: Antimalarial activity against chloroquine-sensitive Plasmodium falciparum D6 infected in erythrocytes assessed as inhibition of [3H]-hypoxanthine incorporation after 6 days. Type of data set: functional, organism-based.
Data set [4] concerns Plasmodium falciparum. In words: Antimalarial activity against chloroquine-resistant Plasmodium falciparum W2 infected in erythrocytes assessed as inhibition of [3H]-hypoxanthine incorporation after 6 days. Format: functional, organism-based.
A short description of data set [5]: Cytotoxicity against human A549 cells after 4 days. Type of data set: cell-based. The essentials: (§2)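 Cells seeded in 96-well plates at 7,500 (A549) or 15,000 (C32, C32-TG) per well; compounds added at serial dilutions 24 h later. Incubated four days at 37°C, then trypsinized and counted with a Coulter Counter. CC50 is the concentration giving 50% proliferation versus untreated cells, obtained by extrapolation; mean ± SEM of two or three independent tests.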

The nature of data set [6]: Cytotoxicity against human C32 cells after 4 days. Type of data set: cell-based. The procedure, abridged: as §2
Data set [7] in a line: Cytotoxicity against human HGPRT-deficient thioguanine-resistant C32TG cells after 4 days. Format: cell-based. The procedure, abridged: as §2

As for `Nc1nc2c(ncn2CCN(CCOCc2ccccc2)CCP(=O)(O)O)c(=O)[nH]1`, the inhibition constant (Ki) in data set [1] is 1.9 µM; in data set [2], 2.4 µM.
For `Nc1nc2c(ncn2CCN(CCP(=O)(O)O)CC(O)CO)c(=O)[nH]1` (configuration not stated) the same measures were 0.6 µM and 0.6 µM.
Regarding `Nc1nc2c(ncn2CCN(CCP(=O)(O)O)CP(=O)(O)O)c(=O)[nH]1`, the Ki in data set [1] amounted to 2 µM; in data set [2] it was 1 µM.
With `O=c1[nH]cnc2c1ncn2CCN(CCP(=O)(O)O)CC(O)CO` (configuration not stated), the inhibition constant Ki in data set [1] stood at 3.8 µM; in data set [2], 5 µM.
The corresponding values for `O=c1[nH]cnc2c1ncn2CCN(CCP(=O)(O)O)CP(=O)(O)O` are 10 µM and 6 µM.
As to `O=c1[nH]cnc2c1ncn2CCN(CCOCc1ccccc1)CCP(=O)(O)O`, the Ki is 13 µM in data set [1] and 4.3 µM in data set [2].
On to `CCOC(=O)[C@H](Cc1ccccc1)NP(=O)(CCN(CCC(=O)OC)CCn1cnc2c(=O)[nH]cnc21)N[C@@H](Cc1ccccc1)C(=O)OCC`, for which the half-maximal inhibitory concentration (IC50) worked out at 3.5 µM in data set [3] and 2.9 µM in data set [4]. For the same molecule, the CC50 at 96 h in data set [5] was 70 µM; in data set [6] it was > 300 µM; in data set [7], 212 µM.
For `CCOC(=O)[C@H](Cc1ccccc1)NP(=O)(CCN(CCCC#N)CCn1cnc2c(=O)[nH]cnc21)N[C@@H](Cc1ccccc1)C(=O)OCC` the same measures were 4.2 µM, 5.5 µM, 30 µM, 102 µM and 89 µM.
In the case of `CC(C)OC(=O)[C@H](Cc1ccccc1)NP(=O)(CCN(CCOCc1ccccc1)CCn1cnc2c(=O)[nH]cnc21)N[C@@H](Cc1ccccc1)C(=O)OC(C)C`, the IC50 in data set [3] amounted to 1.5 µM; in data set [4], 2.8 µM. In addition, the CC50 at 96 h is 23 µM in data set [5], 13 µM in data set [6] and 18 µM in data set [7].
As for `CCOC(=O)[C@H](Cc1ccccc1)NP(=O)(CCN(CCn1cnc2c(=O)[nH]cnc21)CP(=O)(N[C@@H](Cc1ccccc1)C(=O)OCC)N[C@@H](Cc1ccccc1)C(=O)OCC)N[C@@H](Cc1ccccc1)C(=O)OCC`, the half-inhibitory concentration (IC50) in data set [3] is 4.7 µM; in data set [4], 1.6 µM. Moreover, the figures for the CC50 at 96 h in data set [5], in data set [6] and in data set [7] were 41 µM, 23 µM and 25 µM, respectively.
The corresponding values for `CCOC(=O)[C@H](Cc1ccccc1)NP(=O)(CCN(CCn1cnc2c(=O)[nH]cnc21)CCP(=O)(N[C@@H](Cc1ccccc1)C(=O)OCC)N[C@@H](Cc1ccccc1)C(=O)OCC)N[C@@H](Cc1ccccc1)C(=O)OCC` are 3.1 µM, 2.7 µM, 79 µM, 48 µM and 48 µM.
In the case of `CCOC(=O)[C@H](Cc1ccccc1)NP(=O)(CCN(CCC(=O)OC)CCn1cnc2c(=O)[nH]c(N)nc21)N[C@@H](Cc1ccccc1)C(=O)OCC`, the half-inhibitory concentration (IC50) in data set [3] stood at 11.8 µM; in data set [4], 5.6 µM. Moreover, the CC50 at 96 h in data set [5], in data set [6] and in data set [7] was > 300 µM each time.
`CCOC(=O)[C@H](Cc1ccccc1)NP(=O)(CCN(CCCC(=O)OC)CCn1cnc2c(=O)[nH]c(N)nc21)N[C@@H](Cc1ccccc1)C(=O)OCC`: the IC50 in data set [3] stood at 8.6 µM; in data set [4], 5.7 µM. Moreover, the values for the 50% cytotoxic concentration (CC50) at 96 h in data set [5], in data set [6] and in data set [7] were ≥ 232 µM, 234 µM and ≥ 246 µM, respectively.
Consider `CC(C)OC(=O)[C@H](Cc1ccccc1)NP(=O)(CCN(CCOCc1ccccc1)CCn1cnc2c(=O)[nH]c(N)nc21)N[C@@H](Cc1ccccc1)C(=O)OC(C)C`, for which the results for the half-maximal inhibitory concentration (IC50) in data set [3] and in data set [4] were 1.6 µM and 2.9 µM, respectively. The figures for the cytotoxic concentration (CC50) at 96 h in data set [5], in data set [6] and in data set [7] were 20 µM, 17 µM and 23 µM, respectively.
`CCOC(=O)[C@H](Cc1ccccc1)NP(=O)(CCN(CCn1cnc2c(=O)[nH]c(N)nc21)CP(=O)(N[C@@H](Cc1ccccc1)C(=O)OCC)N[C@@H](Cc1ccccc1)C(=O)OCC)N[C@@H](Cc1ccccc1)C(=O)OCC`: the half-inhibitory concentration (IC50) was 10.4 µM in data set [3] and 4.6 µM in data set [4]. Also, the results for the 50% cytotoxic concentration (CC50) at 96 h in data set [5], in data set [6] and in data set [7] were > 300 µM, 65 µM and 56 µM, respectively.
With `CCOC(=O)[C@H](Cc1ccccc1)NP(=O)(CCN(CCn1cnc2c(=O)[nH]c(N)nc21)CCP(=O)(N[C@@H](Cc1ccccc1)C(=O)OCC)N[C@@H](Cc1ccccc1)C(=O)OCC)N[C@@H](Cc1ccccc1)C(=O)OCC`, the IC50 is 6.3 µM in data set [3] and 7.4 µM in data set [4]. The CC50 at 96 h in data set [5] came to 144 µM; in data set [6], 51 µM; in data set [7] it was 53 µM.
